According to ChEMBL document CHEMBL3259548, “Design, synthesis and biological evaluation of novel isoniazid derivatives with potent antitubercular activity” (Eur J Med Chem, 2014):
Values after ≈ are worked out from the molar mass of the structure shown.

Assays:
[1] = Selectivity index, ratio of IC50 for african green monkey Vero cells to MIC for Mycobacterium tuberculosis H37Rv ATCC 27294; format: toxicity, cell-based; conditions: read-out: Selectivity Index
Method in brief: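 Vero cells were seeded at ~4×10^5 cells/mL and grown 48 h at 37 °C in 5% CO2. […] MTT 0.5 mg/mL was added for 2 h and formazan dissolved in DMSO, with absorbance read at 570 nm to give IC50. SI = IC50 / H37Rv MIC (IC99).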

[2] = tested on: Mycobacterium tuberculosis; test: Antitubercular activity against Mycobacterium tuberculosis H37Rv ATCC 27294 by BACTEC 960 assay; format: functional
[3] = tested on: Vero; test: Cytotoxicity against african green monkey Vero cells after 48 hrs by MTT assay; format: cell-based; conditions: Chlorocebus sabaeus
[4] = Octanol-water partition co-efficient, log P of the compound by shake-flask method; format: physicochemical

| SMILES | MIC [2] | other results |
| --- | --- | --- |
| NNC(=O)c1ccnc(NN)c1 | 0.42 µM (≈ 0.0702 µg/mL) | selectivity ratio [1]: > 478; IC50 [3]: > 200 µM; logP [4]: -0.541 |
| CCN(CC)c1ccc(/C=N/NC(=O)c2ccncc2)cc1 | 2.02 µM (≈ 0.6 µg/mL) | – |
| O=C(NNS(=O)(=O)c1ccccc1)c1ccncc1 | 10.8 µM (≈ 3 µg/mL) | – |
| NNC(=O)c1ccnc(N)c1 | 14.5 µM (≈ 2.21 µg/mL) | – |
| CC(C)=NNC(=O)c1ccncc1 | 0.113 µM (≈ 0.02 µg/mL) | – |
| O=C(N/N=C/C(O)C(O)C(O)CO)c1ccncc1 (configuration not stated) | 0.186 µM (≈ 0.0501 µg/mL) | – |
| CCCCCCCCCC(=O)NNC(=O)c1ccncc1 | 0.38 µM (≈ 0.111 µg/mL) | selectivity ratio [1]: > 530; IC50 [3]: > 75 µM; logP [4]: 3.46 |
| CCOc1cc(C(=O)NN)ccn1 | 450 µM (≈ 81.5 µg/mL) | – |
| O=C(N/N=C/c1ccc(CO)cc1)c1ccncc1 | 0.27 µM (≈ 0.0689 µg/mL) | selectivity ratio [1]: > 729; IC50 [3]: > 200 µM; logP [4]: 0.731 |
| Cc1cnccc1C(=O)NN | 1320 µM (≈ 200 µg/mL) | – |
| O=C(NNC(=O)c1ccncc1)c1ccncc1 | 33 µM (≈ 8 µg/mL) | – |
| CCCCN(CCCC)Cc1cccc(/C(C)=N/NC(=O)c2ccncc2)c1O | 4.43 µM (≈ 1.76 µg/mL) | – |
| Nc1ccc(S(=O)(=O)NNC(=O)c2ccncc2)cc1 | 2050 µM (≈ 600 µg/mL) | – |
| C/C(=N/NC(=O)c1ccncc1)c1cccc(CN2CCN(Cc3ccccn3)CC2)c1O | 0.87 µM (≈ 0.387 µg/mL) | – |
| CCN(CC)Cc1cccc(/C(C)=N\NC(=O)c2ccncc2)c1O | 3.93 µM (≈ 1.34 µg/mL) | – |
| C/C(=N\NC(=O)c1ccncc1)c1cccc(CN2CCN(C)CC2)c1O | 3.36 µM (≈ 1.23 µg/mL) | – |
| CCCCCC(C)C(=O)NNC(=O)c1ccncc1 (configuration not stated) | 3.04 µM (≈ 0.801 µg/mL) | logP [4]: 2.09 |
| CC(=O)Nc1ccc(/C=N\NC(=O)c2ccncc2)cc1 | 0.283 µM (≈ 0.0799 µg/mL) | – |
| C/C(=N\NC(=O)c1ccncc1)c1cccc(CN(Cc2ccccc2)Cc2ccccc2)c1O | 1.3 µM (≈ 0.604 µg/mL) | – |
| NNC(=O)c1ccnc(I)c1 | 254 µM (≈ 66.8 µg/mL) | – |
| CCCCC/C(C)=N/NC(=O)c1ccncc1 | 0.129 µM (≈ 0.0301 µg/mL) | – |
| C/C(=N\NC(=O)c1ccncc1)c1cccc(CN2CCN(c3ccccn3)CC2)c1O | 0.88 µM (≈ 0.379 µg/mL) | – |
| CC(C)(C#N)NNC(=O)c1ccncc1 | 0.294 µM (≈ 0.06 µg/mL) | – |
| O=C(NNS(=O)(=O)c1ccc([N+](=O)[O-])cc1)c1ccncc1 | 186 µM (≈ 60 µg/mL) | – |

| SMILES | MIC [2] | other results |
| --- | --- | --- |
| CC(O)(NNC(=O)c1ccncc1)C(=O)O (configuration not stated) | 0.266 µM (≈ 0.0599 µg/mL) | – |
| CC(C)/C=N\NC(=O)c1ccncc1 | 0.523 µM (≈ 0.1 µg/mL) | – |
| O=C(NNCc1ccco1)c1ccncc1 | 69.1 µM (≈ 15 µg/mL) | – |
| C/C(=N\NC(=O)c1ccncc1)c1cccc(CN2CCCC2)c1O | 2.2 µM (≈ 0.745 µg/mL) | – |
| NNC(=O)c1ccncc1 [ISONIAZID] | 0.146 µM (≈ 0.02 µg/mL) | selectivity ratio [1]: > 686; IC50 [3]: > 200 µM; logP [4]: -0.851 |
| CC1CCC(NNC(=O)c2ccncc2)CC1 (configuration not stated) | 21.4 µM (≈ 5 µg/mL) | – |
| CC(=O)NNC(=O)c1ccncc1 | 44.6 µM (≈ 8 µg/mL) | – |
| CC(C)CCOc1ccc(/C=N/NC(=O)c2ccncc2)cc1 | 0.161 µM (≈ 0.0501 µg/mL) | – |
| COC(=O)c1ccc(/C=N/NC(=O)c2ccncc2)cc1 | 1.06 µM (≈ 0.3 µg/mL) | logP [4]: 1.32 |
| Cc1ccc(OC/C(N)=N/NC(=O)c2ccncc2)cc1 | 22 µM (≈ 6.25 µg/mL) | – |
| CC1CCC(=NNC(=O)c2ccncc2)CC1 (configuration not stated) | 0.303 µM (≈ 0.0701 µg/mL) | – |
| CCCCCCCCCCCCNNC(=O)c1ccncc1 | 0.164 µM (≈ 0.0501 µg/mL) | – |
| CC1CCCC(NNC(=O)c2ccncc2)C1 (configuration not stated) | 17.1 µM (≈ 4 µg/mL) | – |
| C/C(=N/NC(=O)c1ccncc1)c1cccc(CN2CCN(Cc3ccc(F)cn3)CC2)c1O | 2.04 µM (≈ 0.944 µg/mL) | – |
| Cc1ccc(C)n1NC(=O)c1ccncc1 | 46.5 µM (≈ 10 µg/mL) | – |
| NNC(=O)c1ccnc([N+](=O)[O-])c1 | 371 µM (≈ 67.6 µg/mL) | – |
| O=C(N/N=C(\CO)C(O)C(O)C(O)CO)c1ccncc1 (configuration not stated) | 0.2 µM (≈ 0.0599 µg/mL) | – |
| CC(=O)Nc1cc(C(=O)NN)ccn1 | 2150 µM (≈ 418 µg/mL) | – |
| O=C(N/N=C/c1ccc(Oc2ccccc2)cc1)c1ccncc1 | 0.95 µM (≈ 0.301 µg/mL) | logP [4]: 3.7 |
| COc1cc(C(=O)NN)ccn1 | 153 µM (≈ 25.6 µg/mL) | – |
| O=C(NNC1CCC(c2ccccc2)CC1)c1ccncc1 (configuration not stated) | 0.44 µM (≈ 0.13 µg/mL) | selectivity ratio [1]: > 454; IC50 [3]: > 200 µM; logP [4]: 2.83 |
| CC(C)NNC(=O)c1ccncc1 [IPRONIAZID] | 2.23 µM (≈ 0.4 µg/mL) | – |
| Cc1cccc(OC/C(N)=N/NC(=O)c2ccncc2)c1 | 11 µM (≈ 3.12 µg/mL) | – |
| O=CNNC(=O)c1ccncc1 | 18.2 µM (≈ 3 µg/mL) | – |

| SMILES | MIC [2] | other results |
| --- | --- | --- |
| CCc1cc(C(=O)NN)ccn1 | 21.1 µM (≈ 3.49 µg/mL) | – |
| NNC(=O)c1ccnc(Br)c1 | 69.4 µM (≈ 15 µg/mL) | – |
| O=C(NN=C1CCCCC1)c1ccncc1 | 0.028 µM (≈ 0.00608 µg/mL) | – |
| CC(=O)NCc1cc(C(=O)NN)ccn1 | 243 µM (≈ 50.6 µg/mL) | – |
| O=Cc1cccc(/C=N/NC(=O)c2ccncc2)c1 | 0.28 µM (≈ 0.0709 µg/mL) | selectivity ratio [1]: > 724; IC50 [3]: > 200 µM; logP [4]: 1.33 |
| N/C(COc1ccc([N+](=O)[O-])cc1)=N/NC(=O)c1ccncc1 | 19.8 µM (≈ 6.25 µg/mL) | – |
| C/C(=N\NC(=O)c1ccncc1)c1cccc(CN(C)C)c1O | 2.29 µM (≈ 0.715 µg/mL) | – |
| CCC(C)NNC(=O)c1ccncc1 (configuration not stated) | 2.07 µM (≈ 0.4 µg/mL) | – |
| CCCCCC/C=N/NC(=O)c1ccncc1 | 0.129 µM (≈ 0.0301 µg/mL) | – |
| Cc1cc(C(=O)NN)ccn1 | 5.2 µM (≈ 0.786 µg/mL) | – |
| CCCc1cc(C(=O)NN)ccn1 | 55.2 µM (≈ 9.89 µg/mL) | – |
| CC(C)COc1ccc(/C=N/NC(=O)c2ccncc2)cc1 | 0.673 µM (≈ 0.2 µg/mL) | – |
| CCC(CC)NNC(=O)c1ccncc1 | 14.5 µM (≈ 3 µg/mL) | – |
| O=C(NN=C1CCCC1)c1ccncc1 | 0.2 µM (≈ 0.0406 µg/mL) | selectivity ratio [1]: > 965; IC50 [3]: > 190 µM; logP [4]: 0.22 |
| C/C(=N/NC(=O)c1ccncc1)c1cccc(CN2CCNCC2)c1O | 8.61 µM (≈ 3.04 µg/mL) | – |
| C/C(=N\NC(=O)c1ccncc1)c1cccc(CN2CCN(c3cc4c(cc3F)c(=O)c(C(=O)O)cn4C3CC3)CC2)c1O | 1.26 µM (≈ 0.754 µg/mL) | – |
| O=C(N/N=C/c1cccc(CO)c1)c1ccncc1 | 0.47 µM (≈ 0.12 µg/mL) | selectivity ratio [1]: > 425; IC50 [3]: > 200 µM; logP [4]: 0.902 |
| O=Cc1ccc(/C=N/NC(=O)c2ccncc2)cc1 | 0.24 µM (≈ 0.0608 µg/mL) | selectivity ratio [1]: > 844; IC50 [3]: > 200 µM; logP [4]: 1.32 |
| Cc1ccccc1OC/C(N)=N/NC(=O)c1ccncc1 | 44 µM (≈ 12.5 µg/mL) | – |
| CCCCCCCCCC/C=N/NC(=O)c1ccncc1 | 1.04 µM (≈ 0.3 µg/mL) | – |
| CNC1C(OC2C(OC3C(O)C(O)C(NC(=N)N)C(O)C3NC(=N)N)OC(C)C2(O)/C=N\NC(=O)c2ccncc2)OC(CO)C(O)C1O (configuration not stated) | 0.214 µM (≈ 0.15 µg/mL) | – |
| O=C(NNC1CCCCC1)c1ccncc1 | 22.8 µM (≈ 5 µg/mL) | – |
| CCN(CC)c1cc(C(=O)NN)ccn1 | 717 µM (≈ 149 µg/mL) | – |
| N/C(COc1cccc(Cl)c1)=N\NC(=O)c1ccncc1 | 10.2 µM (≈ 3.12 µg/mL) | – |

| SMILES | MIC [2] | other results |
| --- | --- | --- |
| C/C(=N\NC(=O)c1ccncc1)c1cccc(CN2CCCCC2)c1O | 4.61 µM (≈ 1.62 µg/mL) | – |
| NNC(=O)c1ccnc(Cl)c1 | 392 µM (≈ 67.3 µg/mL) | – |
| CCCCCCCCC(=O)NNC(=O)c1ccncc1 | 0.09 µM (≈ 0.025 µg/mL) | – |
| O=C(NNC(=O)C(O)C(O)C(O)CO)c1ccncc1 (configuration not stated) | 0.501 µM (≈ 0.143 µg/mL) | – |
| NNC(=O)c1ccnc(Cc2ccccc2)c1 | 38.5 µM (≈ 8.75 µg/mL) | – |
| CC(C)CNNC(=O)c1ccncc1 | 0.517 µM (≈ 0.0999 µg/mL) | – |
| NNC(=O)c1ccnc(-c2ccccc2)c1 | 50 µM (≈ 10.7 µg/mL) | – |
| C/C(=N\NC(=O)c1ccncc1)c1cccc(CN2CCOCC2)c1O | 3.57 µM (≈ 1.27 µg/mL) | – |
| CC(=O)C/C(C)=N/NC(=O)c1ccncc1 | 3.65 µM (≈ 0.8 µg/mL) | – |
| CCN(CC)CN(C)c1ccc(/C=N/NC(=O)c2ccncc2)cc1 | 0.236 µM (≈ 0.0801 µg/mL) | – |
| CCC(CC)=NNC(=O)c1ccncc1 | 0.097 µM (≈ 0.0199 µg/mL) | – |
| O=C(NNC(O)C(Cl)(Cl)Cl)c1ccncc1 (configuration not stated) | 0.141 µM (≈ 0.0401 µg/mL) | – |
| CCn1cc(C(=O)O)c(=O)c2cc(F)c(N3CCN(Cc4cccc(/C(C)=N/NC(=O)c5ccncc5)c4O)C(C)C3)c(F)c21 (configuration not stated) | 0.9 µM (≈ 0.557 µg/mL) | – |
| C/C=N/NC(=O)c1ccncc1 | 0.245 µM (≈ 0.04 µg/mL) | – |
| O=C(NNC(=O)C(O)C(OC1OC(CO)C(O)C(O)C1O)C(O)CO)c1ccncc1 (configuration not stated) | 0.346 µM (≈ 0.155 µg/mL) | – |
| O=C(NN=C1CCC(c2ccccc2)CC1)c1ccncc1 (configuration not stated) | 0.27 µM (≈ 0.0792 µg/mL) | selectivity ratio [1]: > 733; IC50 [3]: > 200 µM; logP [4]: 1.97 |
| NNC(=O)c1ccnc(F)c1 | 2.58 µM (≈ 0.4 µg/mL) | – |
| C/C=C/CCCCCCC/C=N/NC(=O)c1ccncc1 | 0.522 µM (≈ 0.15 µg/mL) | – |
| NNC(=O)c1ccncc1N | 9.86 µM (≈ 1.5 µg/mL) | – |
| N/C(COc1ccc(Cl)cc1)=N\NC(=O)c1ccncc1 | 10.2 µM (≈ 3.12 µg/mL) | – |
| C/C(=N\NC(=O)c1ccncc1)c1cccc(CN(c2ccccc2)c2ccccc2)c1O | 0.56 µM (≈ 0.244 µg/mL) | – |
| C=Cc1cc(C(=O)NN)ccn1 | 35 µM (≈ 5.71 µg/mL) | – |
